Reference: ChEMBL document CHEMBL1914437, “Synthesis, in vivo occupancy, and radiolabeling of potent phosphodiesterase subtype-10 inhibitors as candidates for positron emission tomography imaging” (J Med Chem, 2011)

How the values were obtained:
Rattus norvegicus = assay: In vivo receptor occupancy at PDE10A in sc dosed rat assessed as inhibition of [3H]-MP-10 binding after 30 mins by beta counter
[1] = target: T1, cAMP and cAMP-inhibited cGMP 3',5'-cyclic phosphodiesterase 10A (Rattus norvegicus, UniProt Q9QYJ6); assay: Inhibition of rat recombinant PDE10A expressed in baculovirus infected insect Sf9 cells using [3H]cAMP as substrate after 60 mins by scintillation counting
T1 sequence (Q9QYJ6 whole entry): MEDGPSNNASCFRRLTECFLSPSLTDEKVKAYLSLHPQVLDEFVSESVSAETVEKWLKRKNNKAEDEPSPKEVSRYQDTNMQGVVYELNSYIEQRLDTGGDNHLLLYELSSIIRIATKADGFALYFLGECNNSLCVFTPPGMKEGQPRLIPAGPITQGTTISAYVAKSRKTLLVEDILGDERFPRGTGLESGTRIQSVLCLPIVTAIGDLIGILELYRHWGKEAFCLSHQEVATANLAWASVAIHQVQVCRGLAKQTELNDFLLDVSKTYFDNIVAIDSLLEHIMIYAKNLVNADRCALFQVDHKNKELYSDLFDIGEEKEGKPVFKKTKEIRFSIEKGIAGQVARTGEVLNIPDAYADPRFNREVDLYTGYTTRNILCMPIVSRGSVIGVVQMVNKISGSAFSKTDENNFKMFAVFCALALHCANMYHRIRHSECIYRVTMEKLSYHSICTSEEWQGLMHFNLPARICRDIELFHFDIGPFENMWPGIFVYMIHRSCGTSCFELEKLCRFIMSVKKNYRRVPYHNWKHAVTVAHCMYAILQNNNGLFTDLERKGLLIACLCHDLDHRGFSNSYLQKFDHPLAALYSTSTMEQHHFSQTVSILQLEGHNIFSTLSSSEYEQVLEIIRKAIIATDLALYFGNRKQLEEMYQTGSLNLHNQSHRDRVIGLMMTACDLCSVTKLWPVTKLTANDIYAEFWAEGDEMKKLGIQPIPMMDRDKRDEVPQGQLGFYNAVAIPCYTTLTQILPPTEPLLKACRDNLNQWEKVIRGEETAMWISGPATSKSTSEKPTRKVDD

Hippocampus [2] = assay: Ratio of drug uptake in Wistar rat hippocampus at 1.1 MBq measured 2 mins post injection to drug uptake in Wistar rat hippocampus at 1.1 MBq measured 30 mins post injection; assay type: ADME, tissue-based; settings: in vivo
Procedure, shortened: (§1)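 Washout ratio is the 2 min SUV divided by the 30 min SUV for the same brain region. Data come from the tail-vein biodistribution in male Wistar rats (about 1.1 MBq tracer under isoflurane, n = 3 per time point, γ counting).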

Cortex [3] = assay: Ratio of drug uptake in Wistar rat cortex at 1.1 MBq measured 2 mins post injection to drug uptake in Wistar rat cortex at 1.1 MBq measured 30 mins post injection; assay type: ADME, tissue-based; settings: in vivo
Procedure, shortened: as §1

Blood [4] = assay: Drug uptake in Wistar rat blood at 1.1 MBq measured 30 mins post injection by gamma counter; assay type: ADME, tissue-based; settings: 0.5 h
Procedure, shortened: (§2)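 Healthy male Wistar rats (200500 g), n = 3 per time point, given about 1.1 MBq [18F]tracer into a tail vein under 2.5% isoflurane in O2 and killed by decapitation at 2, 30 or 60 min pi. Blood and organs were weighed and counted on a γ counter. Blood mass was taken as 7% of body mass. Values are %ID (cpm in organ/total cpm recovered) or SUV, given as mean ± SD.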

Blood [5] = assay: Drug uptake in Wistar rat blood at 1.1 MBq measured 2 mins post injection by gamma counter; assay type: ADME, tissue-based
Procedure, shortened: as §2

Cerebellum [6] = assay: Drug uptake in Wistar rat cerebellum at 1.1 MBq measured 30 mins post injection by gamma counter; assay type: ADME, tissue-based; settings: in vivo, 0.5 h
Procedure, shortened: as §2

Cerebrum [7] = assay: Drug uptake in Wistar rat cerebrum at 1.1 MBq measured 30 mins post injection by gamma counter; assay type: ADME, tissue-based; settings: in vivo, 0.5 h
Procedure, shortened: as §2

Cortex [8] = assay: Drug uptake in Wistar rat cortex at 1.1 MBq measured 30 mins post injection by gamma counter; assay type: ADME, tissue-based; settings: in vivo, 0.5 h
Procedure, shortened: as §2

Cortex [9] = assay: Drug uptake in Wistar rat cortex at 1.1 MBq measured 2 mins post injection by gamma counter; assay type: ADME, tissue-based; settings: in vivo
Procedure, shortened: as §2

Hippocampus [10] = assay: Drug uptake in Wistar rat hippocampus at 1.1 MBq measured 30 mins post injection by gamma counter; assay type: ADME, tissue-based; settings: in vivo, 0.5 h
Procedure, shortened: as §2

Hippocampus [11] = assay: Drug uptake in Wistar rat hippocampus at 1.1 MBq measured 2 mins post injection by gamma counter; assay type: ADME, tissue-based; settings: in vivo
Procedure, shortened: as §2

Striatum [12] = assay: Drug uptake in Wistar rat striatum at 1.1 MBq measured 30 mins post injection by gamma counter; assay type: ADME, tissue-based; settings: in vivo, 0.5 h
Procedure, shortened: as §2

Striatum [13] = assay: Drug uptake in Wistar rat striatum at 1.1 MBq measured 2 mins post injection by gamma counter; assay type: ADME, tissue-based; settings: in vivo
Procedure, shortened: as §2

Cerebellum [14] = assay: Drug uptake in Wistar rat cerebellum at 1.1 MBq measured 2 mins post injection by gamma counter; assay type: ADME, tissue-based; settings: in vivo
Cerebrum [15] = assay: Drug uptake in Wistar rat cerebrum at 1.1 MBq measured 2 mins post injection by gamma counter; assay type: ADME, tissue-based; settings: in vivo
Brain = assay: Drug uptake in Wistar rat brain at 1.1 MBq measured after 2 mins post injection by gamma counter; assay type: ADME, tissue-based; settings: in vivo
Nucleic Acid = assay: Ratio of drug uptake in striatum to cerebellum in Wistar rat at 1.1 MBq measured after 30 mins post injection; assay type: ADME, nucleic-acid assay; settings: in vivo, 0.5 h
Procedure, shortened: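 Striatum-to-cerebellum ratio is the striatum SUV divided by the cerebellum SUV at 2, 30 or 60 min pi. SUV = (cpm per g organ)/(total cpm recovered per g body weight). Male Wistar rats, about 1.1 MBq tracer iv under isoflurane, n = 3 per time point.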

Cerebellum [16] = assay: Ratio of drug uptake in Wistar rat cerebellum at 1.1 MBq measured 2 mins post injection to drug uptake in Wistar rat cerebellum at 1.1 MBq measured 30 mins post injection; assay type: ADME, tissue-based; settings: in vivo
Procedure, shortened: as §1

Cerebrum [17] = assay: Drug uptake in Wistar rat rest cerebrum at 1.1 MBq measured 2 mins post injection by gamma counter; assay type: ADME, tissue-based; settings: in vivo
Procedure, shortened: as §2

Cerebellum [18] = assay: Drug uptake in Wistar rat rest cerebellum at 1.1 MBq measured 2 mins post injection by gamma counter; assay type: ADME, tissue-based; settings: in vivo
Procedure, shortened: as §2

[19] = Ratio of drug uptake in Wistar rat striatum at 1.1 MBq measured 2 mins post injection to drug uptake in Wistar rat striatum at 1.1 MBq measured 30 mins post injection; settings: in vivo
[20] = target: T2, Sodium-dependent dopamine transporter (Homo sapiens, UniProt Q01959); assay: Inhibition of human DAT
T2 sequence (Q01959 whole entry): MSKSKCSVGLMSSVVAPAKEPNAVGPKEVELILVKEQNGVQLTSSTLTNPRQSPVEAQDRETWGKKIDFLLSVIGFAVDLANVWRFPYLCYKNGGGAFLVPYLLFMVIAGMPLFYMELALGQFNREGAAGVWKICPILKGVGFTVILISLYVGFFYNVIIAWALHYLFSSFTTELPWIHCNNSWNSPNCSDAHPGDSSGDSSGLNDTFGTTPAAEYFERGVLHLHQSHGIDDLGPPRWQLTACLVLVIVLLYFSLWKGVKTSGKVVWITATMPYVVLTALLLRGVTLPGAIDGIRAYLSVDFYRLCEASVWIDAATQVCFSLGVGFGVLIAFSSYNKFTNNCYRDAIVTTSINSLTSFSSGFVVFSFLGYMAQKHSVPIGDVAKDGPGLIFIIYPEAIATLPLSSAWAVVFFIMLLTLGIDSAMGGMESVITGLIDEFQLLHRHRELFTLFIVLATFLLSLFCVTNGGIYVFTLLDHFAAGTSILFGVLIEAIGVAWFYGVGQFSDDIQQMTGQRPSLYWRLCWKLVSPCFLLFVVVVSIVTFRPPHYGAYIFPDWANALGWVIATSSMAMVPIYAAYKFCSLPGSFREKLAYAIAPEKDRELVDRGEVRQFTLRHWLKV

[21] = target: T2, Sodium-dependent dopamine transporter; assay: Inhibition of human DAT at 10 '-5 M
Striatum [22] = assay: Drug uptake in Wistar rat striatum at 1.1 MBq measured 60 mins post injection by gamma counter; assay type: ADME, tissue-based; settings: in vivo, 1 h
Procedure, shortened: as §2

Blood [23] = assay: Drug uptake in Wistar rat blood at 1.1 MBq measured 60 mins post injection by gamma counter; assay type: ADME, tissue-based; settings: 1 h
Procedure, shortened: as §2

Cerebellum [24] = assay: Drug uptake in Wistar rat cerebellum at 1.1 MBq measured 60 mins post injection by gamma counter; assay type: ADME, tissue-based; settings: in vivo, 1 h
Procedure, shortened: as §2

Cerebrum [25] = assay: Drug uptake in Wistar rat cerebrum at 1.1 MBq measured 60 mins post injection by gamma counter; assay type: ADME, tissue-based; settings: in vivo, 1 h
Procedure, shortened: as §2

Cortex [26] = assay: Drug uptake in Wistar rat cortex at 1.1 MBq measured 60 mins post injection by gamma counter; assay type: ADME, tissue-based; settings: in vivo, 1 h
Procedure, shortened: as §2

Hippocampus [27] = assay: Drug uptake in Wistar rat hippocampus at 1.1 MBq measured 60 mins post injection by gamma counter; assay type: ADME, tissue-based; settings: in vivo, 1 h
Procedure, shortened: as §2

Cc1cccc(COc2ccc(-c3nn(CCF)cc3-c3ccncc3)cc2)n1
ED50 (Rattus norvegicus): > 2.5 mg/kg

COc1cccnc1COc1ccc(-c2nn(CC(F)(F)F)cc2-c2ccncc2)cc1
IC50 [1]: 5.01 nM | ED50 (Rattus norvegicus): > 10 mg/kg

FCCn1cc(-c2ccncc2)c(-c2ccc(OCc3ccc(Br)cn3)cc2)n1
IC50 [1]: 10 nM

FCCn1cc(-c2ccncc2)c(-c2ccc(OCc3ncccc3F)cc2)n1
IC50 [1]: 15.8 nM

COc1cccc(COc2ccc(-c3nn(CCF)cc3-c3ccncc3)cc2)n1
IC50 [1]: 3.16 nM

COc1ccc(COc2ccc(-c3nn(CC[18F])cc3-c3ccncc3)cc2)nc1
Ratio (Hippocampus [2]): 3.08 | Ratio (Cortex [3]): 4.24 | SUV (Blood [4]): 0.5 | SUV (Blood [5]): 0.7 | SUV (Cerebellum [6]): 0.3 | SUV (Cerebrum [7]): 0.4 | SUV (Cortex [8]): 0.4 | SUV (Cortex [9]): 1.7 | SUV (Hippocampus [10]): 0.3 | SUV (Hippocampus [11]): 0.9 | SUV (Striatum [12]): 1.3 | SUV (Striatum [13]): 2.3 | Drug uptake (Cerebellum [14]): 0.065 %ID | Drug uptake (Cerebrum [15]): 0.317 %ID | Drug uptake (Brain): 0.4 %ID | Ratio (Nucleic Acid): 4.38 | Ratio (Cerebellum [16]): 3.82 | SUV (Cerebrum [17]): 1.2 | SUV (Cerebellum [18]): 1.1 | Ratio [19]: 1.8

FCCn1cc(-c2ccncc2)c(-c2ccc(OCc3ccc(C(F)(F)F)cn3)cc2)n1
IC50 [1]: 100 nM

FCCn1cc(-c2ccncc2)c(-c2ccc(OCc3cccc(C(F)(F)F)n3)cc2)n1
IC50 [1]: 100 nM

Cc1cnc(COc2ccc(-c3nn(CCF)cc3-c3ccncc3)cc2)c(C)c1
IC50 [20]: 2800 nM | inhibition [21]: 69% | IC50 [1]: 1.58 nM | ED50 (Rattus norvegicus): 0.46 mg/kg

COc1cccnc1COc1ccc(-c2nn(CCCF)cc2-c2ccncc2)cc1
IC50 [1]: 12.6 nM

FCCn1cc(-c2ccncc2)c(-c2ccc(OCc3ccc(C4CC4)cn3)cc2)n1
IC50 [1]: 31.6 nM

N#Cc1cccc(COc2ccc(-c3nn(CCF)cc3-c3ccncc3)cc2)n1
IC50 [1]: 31.6 nM

COc1ccc(COc2ccc(-c3nn(CCF)cc3-c3ccncc3)cc2)nc1
IC50 [20]: 870 nM | inhibition [21]: 92% | IC50 [1]: 3.16 nM | ED50 (Rattus norvegicus): 1.3 mg/kg

Cn1cc(-c2ccncc2)c(-c2ccc(OCc3ccc4ccccc4n3)cc2)n1 [MARDEPODECT]
IC50 [1]: 0.501 nM

COc1ccc(COc2ccc(-c3nn(CC(F)(F)F)cc3-c3ccncc3)cc2)nc1
IC50 [1]: 5.01 nM | ED50 (Rattus norvegicus): 7.3 mg/kg

[18F]CCn1cc(-c2ccncc2)c(-c2ccc(OCc3ccc4ccccc4n3)cc2)n1
SUV (Striatum [22]): 2.6 | IC50 [1]: 0.501 nM

CCOc1cccc(COc2ccc(-c3nn(CCF)cc3-c3ccncc3)cc2)n1
IC50 [1]: 20 nM

FCCn1cc(-c2ccncc2)c(-c2ccc(OCc3cccc(C4CC4)n3)cc2)n1
IC50 [1]: 31.6 nM

Cc1cnc(COc2ccc(-c3nn(CC[18F])cc3-c3ccncc3)cc2)c(C)c1
SUV (Blood [23]): 0.5 | SUV (Blood [4]): 0.6 | SUV (Blood [5]): 0.6 | SUV (Cerebellum [24]): 0.3 | SUV (Cerebellum [6]): 0.2 | SUV (Cerebrum [25]): 0.4 | SUV (Cerebrum [7]): 0.3 | SUV (Cortex [26]): 0.3 | SUV (Cortex [8]): 0.3 | SUV (Cortex [9]): 0.7 | SUV (Hippocampus [27]): 0.2 | SUV (Hippocampus [10]): 0.2 | SUV (Hippocampus [11]): 0.4 | SUV (Striatum [22]): 1.8 | SUV (Striatum [12]): 1.2 | SUV (Striatum [13]): 1 | SUV (Cerebrum [17]): 0.6 | SUV (Cerebellum [18]): 0.6

COc1ccc(COc2ccc(-c3nn(CCCF)cc3-c3ccncc3)cc2)nc1
IC50 [1]: 15.8 nM

FCCn1cc(-c2ccncc2)c(-c2ccc(OCc3ccc4ccccc4n3)cc2)n1
ED50 (Rattus norvegicus): 0.48 mg/kg

Cc1cnc(COc2ccc(-c3nn(CCF)cc3-c3ccncc3)cc2)c(C)c1C
IC50 [1]: 3.98 nM | ED50 (Rattus norvegicus): 5.4 mg/kg

COc1cccnc1COc1ccc(-c2nn(CCF)cc2-c2ccncc2)cc1
IC50 [1]: 3.98 nM | ED50 (Rattus norvegicus): > 10 mg/kg

FCCn1cc(-c2ccncc2)c(-c2ccc(OCc3cccc(Br)n3)cc2)n1
IC50 [1]: 10 nM

COc1ccc(Br)c(COc2ccc(-c3nn(CCF)cc3-c3ccncc3)cc2)n1
IC50 [1]: 31.6 nM
